Reference: ChEMBL document CHEMBL1949601, “γ-Carbolines: a novel class of cannabinoid agonists with high aqueous solubility and restricted CNS penetration” (Bioorg Med Chem Lett, 2012)
Values after ≈ are worked out from the molar mass of the structure shown.

Columns and labels:
Cannabinoid receptor 1 [1] = target: Cannabinoid receptor 1 (Homo sapiens, UniProt P21554); test: Agonist activity at human CB1 receptor expressed in HEK293 EBNA cells by [35S]GTPgamma binding assay; type: functional, cell-based
Cannabinoid receptor 2 = Cannabinoid receptor 2 (Homo sapiens, UniProt P34972); test: Binding affinity to human CB2 receptor
Cannabinoid receptor 1 [2] = target: Cannabinoid receptor 1 (Rattus norvegicus, UniProt P20272); test: Agonist activity at CB1 receptor in rat brain tissue; type: functional, tissue-based
[3] = target: Cannabinoid receptor 1 (Rattus norvegicus) (UniProt P20272); test: Agonist activity at CB1 receptor in rat brain tissue relative to control; type: functional, tissue-based
[4] = Aqueous solubility of the compound at pH 7.4; type: physicochemical
[5] = target: Prostaglandin G/H synthase 1 (Homo sapiens) (UniProt P23219); test: Activity at human COX1 receptor at 10 uM
MAO-A = MAO-A (Homo sapiens, UniProt P21397); test: Activity at human MAO-A receptor at 10 uM; settings: read-out: Activity
[6] = target: Mitogen-activated protein kinase 1 (Mus musculus) (UniProt P63085); test: Activity at mouse ERK2 receptor at 10 uM
[7] = target: Protein kinase C alpha type (Homo sapiens) (UniProt P17252); test: Activity at human PKCalpha at 10 uM
[8] = target: Alpha-2A adrenergic receptor (Homo sapiens) (UniProt P08913); test: Activity at human alpha2a adrenergic receptor at 10 uM
[9] = target: Beta-1 adrenergic receptor (Homo sapiens) (UniProt P08588); test: Activity at human beta1 adrenergic receptor at 10 uM
[10] = target: D(2) dopamine receptor (Homo sapiens) (UniProt P14416); test: Activity at human dopamine2L receptor at 10 uM
Rattus norvegicus [11] = organism: Rattus norvegicus; test: Activity at rat GABAa receptor at 10 uM
[12] = target: Histamine H1 receptor (Homo sapiens) (UniProt P35367); test: Activity at human histamine H1 receptor at 10 uM
[13] = Activity at nAChR receptor at 10 uM
[14] = target: 5-hydroxytryptamine receptor 6 (Homo sapiens) (UniProt P50406); test: Activity at human 5HT6 receptor at 10 uM
[15] = target: Bombesin receptor subtype-3 (Homo sapiens) (UniProt P32247); test: Activity at human BRS3 at 10 uM
[16] = target: C-C chemokine receptor type 1 (Homo sapiens) (UniProt P32246); test: Activity at human CCR1 at 10 uM
[17] = target: C-C chemokine receptor type 2 (Homo sapiens) (UniProt P41597); test: Activity at human CCR2b at 10 uM
[18] = target: Corticotropin-releasing factor receptor 1 (Homo sapiens) (UniProt P34998); test: Activity at human CRF1 receptor at 10 uM
[19] = target: CX3C chemokine receptor 1 (Homo sapiens) (UniProt P49238); test: Activity at human CX3CR1 receptor at 10 uM
[20] = target: C-X-C chemokine receptor type 2 (Homo sapiens) (UniProt P25025); test: Activity at human CXCR2 receptor at 10 uM
[21] = target: C-X-C chemokine receptor type 6 (Homo sapiens) (UniProt O00574); test: Activity at human CXCR6 receptor at 10 uM
[22] = target: Endothelin-1 receptor (Homo sapiens) (UniProt P25101); test: Activity at human ETA receptor at 10 uM
[23] = target: Growth hormone secretagogue receptor type 1 (Homo sapiens) (UniProt Q92847); test: Activity at human GHS receptor at 10 uM
[24] = target: Melanin-concentrating hormone receptor 1 (Homo sapiens) (UniProt Q99705); test: Activity at human MCH1 receptor at 10 uM
[25] = target: Muscarinic acetylcholine receptor M4 (Homo sapiens) (UniProt P08173); test: Activity at human M4 receptor at 10 uM
[26] = target: Somatostatin receptor type 4 (Homo sapiens) (UniProt P31391); test: Activity at human SST4 receptor at 10 uM
[27] = target: Vasopressin V1b receptor (Homo sapiens) (UniProt P47901); test: Activity at human V1B receptor at 10 uM
[28] = target: Prokineticin-2 (Rattus norvegicus) (UniProt Q8R413); test: Activity at rat PK2 receptor at 10 uM
[29] = target: N-formyl peptide receptor 2 (Homo sapiens) (UniProt P25090); test: Activity at human FPRL1 receptor at 10 uM
[30] = target: Urotensin-2 receptor (Mus musculus) (UniProt Q8VIH9); test: Activity at mouse UT2 receptor at 10 uM
[31] = target: Delta-type opioid receptor (Homo sapiens, UniProt P41143); test: Inhibition of human DOR
Mu-type opioid receptor = Mu-type opioid receptor (Homo sapiens, UniProt P35372); test: Inhibition of human MOR
[32] = Apparent permeability across human Caco2 cells; type: ADME, cell-based; settings: Caco-2
[33] = Fraction unbound in Sprague-Dawley rat plasma at 1 mg/kg, sc; type: ADME, organism-based; parameters: dose 1 mg/kg, route subcutaneous
[34] = Metabolic stability in human liver microsomes; type: ADME, Microsome; settings: read-out: Stability
[35] = Metabolic stability in rat liver microsomes; type: ADME, Microsome; settings: read-out: Stability
[36] = Clearance in iv dosed Sprague-Dawley rat; type: ADME, organism-based; settings: in vivo
[37] = Half life in iv dosed Sprague-Dawley rat; type: ADME, organism-based; settings: in vivo
[38] = Oral bioavailability in Sprague-Dawley rat; type: ADME, organism-based; settings: in vivo
Cytochrome P450 2D6 = Cytochrome P450 2D6 (Homo sapiens, UniProt P10635); test: Inhibition of CYP2D6; type: ADME
[39] = Dissociation constant, pKa of the compound; type: physicochemical
Cannabinoid receptor 1 [40] = target: Cannabinoid receptor 1 (Mus musculus, UniProt P47746); test: Agonist activity at CB1 receptor in field-stimulated mouse vas deferens; type: functional, tissue-based
Outline: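 Isolated mouse vas deferens under electrical field stimulation, used as an intact tissue assay of CB1 agonism at the native receptor.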

Brain = test: Drug uptake in brain of Sprague-Dawley rat at 0.35 to 1.4 mg/kg, sc; type: ADME, organism-based; parameters: dose 0.35-1.4 mg/kg, route subcutaneous; settings: in vivo, read-out: Drug uptake
Outline: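 Rats dosed sc at 0.35, 0.70 and 1.4 mg/kg in carrageenan model; brain homogenised, protein precipitated with ACN, centrifuged 9000g 30 min at 4 °C, measured by reversed-phase LC–MS/MS against serial-dilution calibration curve; brain corrected for 2% blood contamination.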

Rattus norvegicus [41] = test: Antihyperalgesic activity in sc dosed Sprague-Dawley rat carrageenan pain model; type: functional, organism-based
Outline: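 Rats dosed subcutaneously at 0.35, 0.70 and 1.4 mg/kg in carrageenan inflammatory pain model; reversal of heat hyperalgesia measured. n = 7 per group; mean ± SEM; one-way ANOVA with Holm-Sidak test versus vehicle group.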

Rattus norvegicus [42] = test: Toxicity in Sprague-Dawley rat carrageenan pain model assessed as hypoactivity at […], sc; type: organism-based; settings: in vivo
Rattus norvegicus [43] = test: Toxicity in Sprague-Dawley rat carrageenan pain model assessed as hypoactivity at 0.35 to 1.4 mg/kg, sc; type: organism-based; parameters: dose 0.35-1.4 mg/kg, route subcutaneous; settings: in vivo
Outline: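 Carrageenan-model rats given 0.35–1.4 mg/kg sc; hypoactivity scored 0 absent, 1 mild, 2 moderate, 3 severe; ptosis and exophthalmos also checked. n = 7; mean ± SEM; one-way ANOVA, Holm-Sidak versus vehicle.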

Sequence of Vasopressin V1b receptor (Homo sapiens) (P47901 whole entry): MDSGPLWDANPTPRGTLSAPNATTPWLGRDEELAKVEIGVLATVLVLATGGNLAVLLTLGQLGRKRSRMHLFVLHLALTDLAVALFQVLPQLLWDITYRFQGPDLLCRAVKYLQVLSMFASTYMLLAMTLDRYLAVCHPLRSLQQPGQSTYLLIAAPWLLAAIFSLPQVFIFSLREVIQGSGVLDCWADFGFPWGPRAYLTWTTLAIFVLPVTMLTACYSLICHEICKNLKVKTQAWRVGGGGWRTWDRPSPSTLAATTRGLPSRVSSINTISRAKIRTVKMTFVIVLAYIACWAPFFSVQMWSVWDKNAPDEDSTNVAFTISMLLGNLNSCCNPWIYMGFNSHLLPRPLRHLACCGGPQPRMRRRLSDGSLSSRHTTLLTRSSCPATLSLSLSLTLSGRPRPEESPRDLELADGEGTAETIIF
Sequence of Cannabinoid receptor 1 (Homo sapiens, UniProt P21554) (P21554 whole entry): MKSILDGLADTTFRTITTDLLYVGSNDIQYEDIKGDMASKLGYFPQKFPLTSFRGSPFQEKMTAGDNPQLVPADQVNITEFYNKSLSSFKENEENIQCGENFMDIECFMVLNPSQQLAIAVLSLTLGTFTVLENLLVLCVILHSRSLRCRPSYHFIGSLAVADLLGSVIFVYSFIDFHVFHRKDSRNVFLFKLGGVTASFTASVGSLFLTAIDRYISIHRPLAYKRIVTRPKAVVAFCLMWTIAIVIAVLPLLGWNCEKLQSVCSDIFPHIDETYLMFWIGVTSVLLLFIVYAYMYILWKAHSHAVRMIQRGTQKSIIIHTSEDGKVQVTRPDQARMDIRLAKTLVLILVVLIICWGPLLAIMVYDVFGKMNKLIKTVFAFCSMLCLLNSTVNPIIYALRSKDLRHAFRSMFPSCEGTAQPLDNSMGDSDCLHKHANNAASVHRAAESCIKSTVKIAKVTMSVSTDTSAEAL
Sequence of C-X-C chemokine receptor type 6 (Homo sapiens) (O00574 whole entry, looked up): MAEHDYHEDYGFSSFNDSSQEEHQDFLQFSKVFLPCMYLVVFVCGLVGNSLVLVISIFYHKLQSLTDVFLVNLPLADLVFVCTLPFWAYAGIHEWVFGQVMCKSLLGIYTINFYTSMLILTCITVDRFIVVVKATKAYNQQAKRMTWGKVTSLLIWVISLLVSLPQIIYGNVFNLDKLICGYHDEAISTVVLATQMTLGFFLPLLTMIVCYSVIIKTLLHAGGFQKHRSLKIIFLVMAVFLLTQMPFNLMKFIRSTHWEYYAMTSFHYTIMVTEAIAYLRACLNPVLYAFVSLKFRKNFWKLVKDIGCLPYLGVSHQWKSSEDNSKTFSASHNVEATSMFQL
Sequence of Mu-type opioid receptor (P35372 whole entry): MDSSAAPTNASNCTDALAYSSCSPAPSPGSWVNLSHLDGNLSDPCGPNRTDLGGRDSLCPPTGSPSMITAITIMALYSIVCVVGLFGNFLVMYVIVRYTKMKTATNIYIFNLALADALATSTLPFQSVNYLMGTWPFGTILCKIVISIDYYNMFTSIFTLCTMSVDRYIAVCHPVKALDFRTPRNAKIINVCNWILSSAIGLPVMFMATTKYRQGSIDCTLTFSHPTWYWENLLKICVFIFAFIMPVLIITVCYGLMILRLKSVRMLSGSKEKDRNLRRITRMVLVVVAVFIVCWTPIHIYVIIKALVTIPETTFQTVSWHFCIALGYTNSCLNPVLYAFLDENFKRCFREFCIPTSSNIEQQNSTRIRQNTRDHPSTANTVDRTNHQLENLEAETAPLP
Sequence of Cannabinoid receptor 2 (P34972 whole entry): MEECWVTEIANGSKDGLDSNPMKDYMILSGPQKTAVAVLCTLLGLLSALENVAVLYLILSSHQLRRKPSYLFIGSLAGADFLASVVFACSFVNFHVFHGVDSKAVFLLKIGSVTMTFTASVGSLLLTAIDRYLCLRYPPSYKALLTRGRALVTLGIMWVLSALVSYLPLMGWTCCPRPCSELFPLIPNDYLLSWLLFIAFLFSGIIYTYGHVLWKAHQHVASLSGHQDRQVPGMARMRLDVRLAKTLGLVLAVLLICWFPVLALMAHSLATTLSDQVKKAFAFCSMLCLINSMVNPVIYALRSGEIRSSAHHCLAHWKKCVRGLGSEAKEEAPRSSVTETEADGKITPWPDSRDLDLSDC
Sequence of Cannabinoid receptor 1 (Mus musculus, UniProt P47746) (P47746 whole entry): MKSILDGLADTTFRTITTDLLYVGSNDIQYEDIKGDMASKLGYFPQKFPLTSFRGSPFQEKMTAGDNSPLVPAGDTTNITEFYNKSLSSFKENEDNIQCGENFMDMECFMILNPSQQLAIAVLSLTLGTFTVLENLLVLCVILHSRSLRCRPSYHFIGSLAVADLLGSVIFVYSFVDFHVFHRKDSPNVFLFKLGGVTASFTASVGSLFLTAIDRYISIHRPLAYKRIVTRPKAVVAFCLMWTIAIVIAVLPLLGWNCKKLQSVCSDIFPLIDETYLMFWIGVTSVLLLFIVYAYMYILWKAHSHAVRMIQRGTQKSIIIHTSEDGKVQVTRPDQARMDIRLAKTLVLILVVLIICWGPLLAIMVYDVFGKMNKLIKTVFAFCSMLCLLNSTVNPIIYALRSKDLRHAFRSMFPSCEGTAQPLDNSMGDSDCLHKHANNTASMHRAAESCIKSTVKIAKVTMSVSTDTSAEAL
Sequence of 5-hydroxytryptamine receptor 6 (Homo sapiens) (P50406 whole entry): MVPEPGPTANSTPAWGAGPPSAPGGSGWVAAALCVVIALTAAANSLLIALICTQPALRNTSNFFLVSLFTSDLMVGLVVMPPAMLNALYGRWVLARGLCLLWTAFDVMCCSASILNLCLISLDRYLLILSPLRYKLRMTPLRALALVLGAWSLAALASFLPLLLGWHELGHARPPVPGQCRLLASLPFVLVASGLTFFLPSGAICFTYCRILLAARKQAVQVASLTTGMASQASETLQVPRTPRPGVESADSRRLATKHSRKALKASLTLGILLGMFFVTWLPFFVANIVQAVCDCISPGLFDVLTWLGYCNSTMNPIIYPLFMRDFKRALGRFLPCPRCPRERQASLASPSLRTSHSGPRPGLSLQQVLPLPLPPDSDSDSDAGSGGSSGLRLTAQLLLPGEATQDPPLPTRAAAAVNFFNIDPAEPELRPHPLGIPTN
Sequence of Corticotropin-releasing factor receptor 1 (Homo sapiens) (P34998 whole entry): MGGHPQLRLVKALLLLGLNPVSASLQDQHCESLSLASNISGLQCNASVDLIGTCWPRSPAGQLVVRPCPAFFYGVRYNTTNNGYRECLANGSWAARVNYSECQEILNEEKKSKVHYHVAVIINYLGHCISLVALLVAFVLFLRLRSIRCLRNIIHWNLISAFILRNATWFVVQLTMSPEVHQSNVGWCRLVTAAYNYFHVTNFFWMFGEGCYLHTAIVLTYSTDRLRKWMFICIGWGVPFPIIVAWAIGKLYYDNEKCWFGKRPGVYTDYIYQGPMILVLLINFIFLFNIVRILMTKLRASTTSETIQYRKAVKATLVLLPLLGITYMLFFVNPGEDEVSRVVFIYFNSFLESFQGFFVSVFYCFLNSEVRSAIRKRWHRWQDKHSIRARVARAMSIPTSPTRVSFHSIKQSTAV
Sequence of Beta-1 adrenergic receptor (Homo sapiens) (P08588 whole entry, looked up): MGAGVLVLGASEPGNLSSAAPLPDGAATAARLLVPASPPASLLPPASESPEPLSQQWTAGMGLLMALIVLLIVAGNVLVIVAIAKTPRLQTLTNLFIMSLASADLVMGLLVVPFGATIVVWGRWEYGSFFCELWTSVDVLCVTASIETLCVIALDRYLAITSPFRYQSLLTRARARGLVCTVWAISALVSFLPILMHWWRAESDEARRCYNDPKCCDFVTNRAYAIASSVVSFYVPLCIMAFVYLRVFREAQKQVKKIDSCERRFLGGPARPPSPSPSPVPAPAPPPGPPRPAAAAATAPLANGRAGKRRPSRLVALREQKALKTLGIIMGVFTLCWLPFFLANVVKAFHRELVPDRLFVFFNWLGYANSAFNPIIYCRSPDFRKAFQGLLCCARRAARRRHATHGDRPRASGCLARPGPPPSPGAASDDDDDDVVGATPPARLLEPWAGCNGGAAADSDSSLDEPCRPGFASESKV
Sequence of Urotensin-2 receptor (Mus musculus) (Q8VIH9 whole entry): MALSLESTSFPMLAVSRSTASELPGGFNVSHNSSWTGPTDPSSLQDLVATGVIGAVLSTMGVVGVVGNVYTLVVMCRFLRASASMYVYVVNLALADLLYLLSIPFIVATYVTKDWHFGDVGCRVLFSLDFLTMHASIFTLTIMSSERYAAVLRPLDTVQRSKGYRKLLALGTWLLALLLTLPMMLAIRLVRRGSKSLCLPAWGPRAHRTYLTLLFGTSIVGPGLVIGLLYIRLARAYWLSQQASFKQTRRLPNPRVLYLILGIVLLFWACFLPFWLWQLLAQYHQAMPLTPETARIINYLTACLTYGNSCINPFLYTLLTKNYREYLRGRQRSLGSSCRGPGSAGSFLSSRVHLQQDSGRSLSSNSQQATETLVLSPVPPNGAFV

## CCS(=O)(=O)n1c2c(c3cc(C(=O)N4CCC(C)CC4)ccc31)CN(C1CCOCC1)CC2
Cannabinoid receptor 1 [1]
  EC50: 49 nM
Cannabinoid receptor 2
  Ki: 9 nM
Cannabinoid receptor 1 [2]
  EC50: 85 nM
[3]
  Emax: 156%
[4]
  solubility: 480 µg/mL (≈ 1010 µM)
[5]
  Activity: < 50%
MAO-A
  activity at 10 µM: < 50%
[6]
  Activity: < 50%
[7]
  Activity: < 50%
[8]
  Activity: < 50%
[9]
  Activity: < 50%
[10]
  Activity: < 50%
Rattus norvegicus [11]
  Activity: < 50%
[12]
  Activity: < 50%
[13]
  Activity: < 50%
[14]
  Activity: < 50%
[15]
  Activity: < 50%
[16]
  Activity: < 50%
[17]
  Activity: < 50%
[18]
  Activity: < 50%
[19]
  Activity: < 50%
[20]
  Activity: < 50%
[21]
  Activity: < 50%
[22]
  Activity: < 50%
[23]
  Activity: < 50%
[24]
  Activity: < 50%
[25]
  Activity: < 50%
[26]
  Activity: < 50%
[27]
  Activity: < 50%
[28]
  Activity: < 50%
[29]
  Activity: < 50%
[30]
  Activity: < 50%
[31]
  IC50: > 10000 nM
Mu-type opioid receptor
  IC50: > 10000 nM
[32]
  Papp: 13 ×10⁻⁶ cm/s
[33]
  fraction unbound: 0.13
[34]
  microsomal CLint: 52 µL/min/mg
[35]
  microsomal CLint: 202 µL/min/mg
[36]
  clearance: 28 mL/min/kg
[37]
  half-life: 37.8 min
[38]
  bioavailability: 16%
Cytochrome P450 2D6
  IC50: > 20000 nM
[39]
  pKa: 6.9
Cannabinoid receptor 1 [40]
  IC50: 1.9 nM
Brain
  concentration: 10 nM
Rattus norvegicus [41]
  Activity: Dose-dependent effect
Rattus norvegicus [42]
  Activity: Toxic
Rattus norvegicus [43]
  Activity: Non-toxic
